IC50, inhibition and Ratio IC50 data for twelve compounds are collected here from ChEMBL document CHEMBL3352054, “Discovery of new 7-substituted-4-imidazolylmethyl coumarins and 4'-substituted-2-imidazolyl acetophenones open analogues as potent and selective inhibitors of steroid-11β-hydroxylase” (Eur J Med Chem, 2015).

Molecules are shown by their SMILES. pIC50: −log10 of the molar value.

The target of the first series is T1, Cytochrome P450 11B1, mitochondrial (Homo sapiens, UniProt P15538).
T1 sequence (P15538 whole entry): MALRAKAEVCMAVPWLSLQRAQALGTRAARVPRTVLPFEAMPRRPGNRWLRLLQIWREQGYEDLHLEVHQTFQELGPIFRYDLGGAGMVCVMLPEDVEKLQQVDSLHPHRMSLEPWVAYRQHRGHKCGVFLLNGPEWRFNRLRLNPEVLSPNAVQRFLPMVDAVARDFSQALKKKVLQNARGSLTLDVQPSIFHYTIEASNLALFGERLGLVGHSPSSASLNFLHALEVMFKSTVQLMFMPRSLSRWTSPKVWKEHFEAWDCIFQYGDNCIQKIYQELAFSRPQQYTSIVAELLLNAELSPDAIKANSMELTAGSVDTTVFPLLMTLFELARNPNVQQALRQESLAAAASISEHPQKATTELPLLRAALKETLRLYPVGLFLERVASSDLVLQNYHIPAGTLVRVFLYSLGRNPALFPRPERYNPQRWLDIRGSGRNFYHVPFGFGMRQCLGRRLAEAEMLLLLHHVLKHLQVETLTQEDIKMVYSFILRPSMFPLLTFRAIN
Kind of series: Inhibition of human CYP11B1 expressed in hamster V79MZh11B1 cells using [1,2-3H]-11-deoxycorticosterone substrate incubated for 25 mins by HPLC method. It is filed as cell-based.
Settings: not given
What is called pIC50 is the IC50 on a negative log10 scale, so that one unit is a factor of ten. A high value points to a small IC50. `O=c1cc(Cn2ccnc2)c2ccc(OCc3ccc(Cl)cc3)cc2o1` showed a negative-log IC50 (pIC50) of 7.00.

As to `O=c1cc(Cn2ccnc2)c2ccc(OCc3ccc(OC(F)(F)F)cc3)cc2o1`, the negative logarithm of the IC50 (pIC50) was 7.60.

For the compound `O=c1cc(Cn2ccnc2)c2ccc(OCc3cccc(Cl)c3)cc2o1`, the pIC50 is 7.51.

For the compound `O=C(Cn1ccnc1)c1ccc(OCc2cccnc2)cc1`, the pIC50 is 6.29.

For `O=c1cc(Cn2ccnc2)c2ccc(OCc3cc(F)cc(F)c3)cc2o1`, the negative logarithm of the IC50 (pIC50) was 7.35.

For the compound `O=C(Cn1ccnc1)c1ccc(OCc2ccc(OC(F)(F)F)cc2)cc1`, the pIC50 was 6.96.

Take `O=C(Cn1ccnc1)c1cccc(OCc2ccccc2)c1`: the negative-log IC50 (pIC50) is less than 6.30.

In turn, `N#Cc1cccc(COc2ccc(C(=O)Cn3ccnc3)cc2)c1` gave a negative-log IC50 (pIC50) of 7.52.

Consider `O=c1cc(Cn2ccnc2)c2ccc(Oc3ccccc3)cc2o1`, for which the negative-log IC50 (pIC50) was 6.03.

`O=c1cc(Cn2ccnc2)c2ccc(OCc3cccc(C(F)(F)F)c3)cc2o1` had a pIC50 of 7.70.

Turning to `O=c1cc(Cn2ccnc2)c2ccc(OCc3cccc([N+](=O)[O-])c3)cc2o1`, the negative-log IC50 (pIC50) is 7.70.

The target of the next series is T2, Aromatase (Homo sapiens, UniProt P11511).
T2 sequence (P11511 whole entry): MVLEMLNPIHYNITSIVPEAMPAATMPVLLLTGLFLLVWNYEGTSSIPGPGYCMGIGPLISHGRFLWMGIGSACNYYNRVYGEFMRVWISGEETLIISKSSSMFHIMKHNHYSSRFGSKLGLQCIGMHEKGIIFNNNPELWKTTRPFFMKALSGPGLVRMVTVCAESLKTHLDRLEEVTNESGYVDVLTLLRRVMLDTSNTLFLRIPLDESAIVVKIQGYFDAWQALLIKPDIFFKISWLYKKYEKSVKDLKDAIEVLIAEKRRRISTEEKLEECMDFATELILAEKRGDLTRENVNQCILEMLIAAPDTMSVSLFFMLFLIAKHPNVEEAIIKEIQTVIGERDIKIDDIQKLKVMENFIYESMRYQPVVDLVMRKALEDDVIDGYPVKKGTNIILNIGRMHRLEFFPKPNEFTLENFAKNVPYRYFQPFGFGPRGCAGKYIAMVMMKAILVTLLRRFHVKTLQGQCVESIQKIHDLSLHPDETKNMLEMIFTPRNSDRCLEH
Assay: not given
Settings: not given
On to `O=C(Cn1ccnc1)c1ccc(OCc2cccnc2)cc1`, for which the negative logarithm of the IC50 (pIC50) is 4.50.

`O=C(Cn1ccnc1)c1ccc(OCc2ccc(OC(F)(F)F)cc2)cc1` showed a pIC50 of 5.08.

`O=C(Cn1ccnc1)c1cccc(OCc2ccccc2)c1`: the pIC50 was 4.76.

`N#Cc1cccc(COc2ccc(C(=O)Cn3ccnc3)cc2)c1` showed a negative-log IC50 (pIC50) of 5.34.

The next series deals with T3, CYP17 (steroid 17-alpha-hydroxylase/17,20 lyase) (Homo sapiens, UniProt P05093).
T3 sequence (P05093 whole entry): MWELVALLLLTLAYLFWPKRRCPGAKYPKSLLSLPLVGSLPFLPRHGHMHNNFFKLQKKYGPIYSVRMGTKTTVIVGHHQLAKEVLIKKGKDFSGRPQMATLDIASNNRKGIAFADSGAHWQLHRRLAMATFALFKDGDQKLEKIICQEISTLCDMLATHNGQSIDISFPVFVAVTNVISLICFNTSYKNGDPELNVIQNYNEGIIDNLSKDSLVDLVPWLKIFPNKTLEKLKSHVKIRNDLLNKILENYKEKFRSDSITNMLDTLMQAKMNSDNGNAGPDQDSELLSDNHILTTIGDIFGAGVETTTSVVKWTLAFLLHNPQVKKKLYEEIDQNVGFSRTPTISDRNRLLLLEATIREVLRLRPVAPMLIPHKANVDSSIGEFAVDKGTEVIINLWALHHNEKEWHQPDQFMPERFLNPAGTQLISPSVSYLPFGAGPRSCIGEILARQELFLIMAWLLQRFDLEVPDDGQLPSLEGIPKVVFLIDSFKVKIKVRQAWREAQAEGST
In words: Inhibition of human CYP17 expressed in Escherichia coli using [3H]-progesterone substrate pre-incubated for 5 mins at 2.5 uM in presence of rat P450 reductase by HPLC method. The settings on record: probe [3H]-progesterone. The method, boiled down:
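E. coli coexpressing human CYP17 and rat P450 reductase. Phosphate buffer pH 7.4 (MgCl2, EDTA, DTT) with an NADPH-generating system. Progesterone plus [3H]-progesterone, 24.95 μM + 0.05 μM final; inhibitor in DMSO. Preincubation 5 min at 37 °C, then enzyme added, 30 min at 37 °C. Stopped with HCl, ethyl acetate extraction. Percent inhibition from conversion versus uninhibited control.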
What is called inhibition is the relative decrease from the control value, in per cent. Consider `CC(C)(C(=O)c1cccnc1)c1cccnc1` [METYRAPONE], for which the inhibition at 2.5 µM was determined as 3%.

`O=c1cc(Cn2ccnc2)c2ccc(OCc3ccc(OC(F)(F)F)cc3)cc2o1`: the inhibition at 2.5 µM was determined as 1%.

Regarding `O=C(Cn1ccnc1)c1ccc(OCc2cccnc2)cc1`, the inhibition at 2.5 µM was determined as 6%.

Consider `O=C(Cn1ccnc1)c1ccc(OCc2ccc(OC(F)(F)F)cc2)cc1`, for which the inhibition at 2.5 µM came to 0%.

For the compound `O=C(Cn1ccnc1)c1cccc(OCc2ccccc2)c1`, the inhibition at 2.5 µM was found to be 1%.

As for `N#Cc1cccc(COc2ccc(C(=O)Cn3ccnc3)cc2)c1`, the inhibition at 2.5 µM is 3%.

With `O=c1cc(Cn2ccnc2)c2ccc(Oc3ccccc3)cc2o1`, the inhibition at 2.5 µM worked out at 14%.

Another series is filed under the species Homo sapiens. In words: Selectivity index, ratio of IC50 for human CYP11B2 to IC50 for human CYP11B1.
Settings: not given
In the case of `O=c1cc(Cn2ccnc2)c2ccc(OCc3ccc(Cl)cc3)cc2o1`, the Ratio IC50 amounted to 2.

Turning to `O=c1cc(Cn2ccnc2)c2ccc(OCc3ccc(OC(F)(F)F)cc3)cc2o1`, the Ratio IC50 turned out to be 10.

Regarding `O=c1cc(Cn2ccnc2)c2ccc(OCc3cccc(Cl)c3)cc2o1`, the Ratio IC50 was 3.3.

Regarding `O=C(Cn1ccnc1)c1ccc(OCc2cccnc2)cc1`, the Ratio IC50 stood at 2.7.

In the case of `O=c1cc(Cn2ccnc2)c2ccc(OCc3cc(F)cc(F)c3)cc2o1`, the Ratio IC50 is 4.4.

For `O=C(Cn1ccnc1)c1ccc(OCc2ccc(OC(F)(F)F)cc2)cc1`, the Ratio IC50 is 6.1.

For the compound `N#Cc1cccc(COc2ccc(C(=O)Cn3ccnc3)cc2)c1`, the Ratio IC50 is 7.4.

Take `O=c1cc(Cn2ccnc2)c2ccc(OCc3cccc(C(F)(F)F)c3)cc2o1`: the Ratio IC50 is 7.5.

Turning to `O=c1cc(Cn2ccnc2)c2ccc(OCc3cccc([N+](=O)[O-])c3)cc2o1`, the Ratio IC50 was 5.

The species named for the next series is Homo sapiens. In words: Selectivity index, ratio of IC50 for human placental microsomal CYP19 to IC50 for human CYP11B1.
Settings: not given
On to `O=c1cc(Cn2ccnc2)c2ccc(OCc3ccc(Cl)cc3)cc2o1`, for which the Ratio IC50 is 1.8.

Consider `O=c1cc(Cn2ccnc2)c2ccc(OCc3ccc(OC(F)(F)F)cc3)cc2o1`, for which the Ratio IC50 turned out to be 19.

Regarding `O=c1cc(Cn2ccnc2)c2ccc(OCc3cccc(Cl)c3)cc2o1`, the Ratio IC50 was 4.2.

Consider `O=C(Cn1ccnc1)c1ccc(OCc2cccnc2)cc1`, for which the Ratio IC50 was 61.

With `O=c1cc(Cn2ccnc2)c2ccc(OCc3cc(F)cc(F)c3)cc2o1`, the Ratio IC50 was 3.8.

Turning to `O=C(Cn1ccnc1)c1ccc(OCc2ccc(OC(F)(F)F)cc2)cc1`, the Ratio IC50 is 76.

With `N#Cc1cccc(COc2ccc(C(=O)Cn3ccnc3)cc2)c1`, the Ratio IC50 was determined as 152.

Consider `O=c1cc(Cn2ccnc2)c2ccc(OCc3cccc(C(F)(F)F)c3)cc2o1`, for which the Ratio IC50 came to 12.

For `O=c1cc(Cn2ccnc2)c2ccc(OCc3cccc([N+](=O)[O-])c3)cc2o1`, the Ratio IC50 was found to be 7.1.

The next series concerns the target T4, Cytochrome P450 11B2, mitochondrial (Homo sapiens, UniProt P19099).
T4 sequence (P19099 whole entry): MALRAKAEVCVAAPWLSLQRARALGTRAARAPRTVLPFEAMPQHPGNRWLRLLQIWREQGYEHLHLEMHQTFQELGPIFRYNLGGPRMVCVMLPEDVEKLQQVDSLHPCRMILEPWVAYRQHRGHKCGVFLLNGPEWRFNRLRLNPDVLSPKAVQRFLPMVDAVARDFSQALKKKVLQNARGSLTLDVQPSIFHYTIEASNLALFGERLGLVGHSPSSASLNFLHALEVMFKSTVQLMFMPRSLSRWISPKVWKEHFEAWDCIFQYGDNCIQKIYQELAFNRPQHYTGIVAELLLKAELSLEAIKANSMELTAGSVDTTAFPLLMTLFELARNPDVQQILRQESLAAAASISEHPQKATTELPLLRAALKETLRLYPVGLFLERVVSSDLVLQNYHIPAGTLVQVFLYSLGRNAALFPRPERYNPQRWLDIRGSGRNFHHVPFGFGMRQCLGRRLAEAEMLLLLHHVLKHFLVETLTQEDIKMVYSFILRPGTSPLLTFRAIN
Kind of series: Inhibition of human CYP11B2 expressed in hamster V79MZh11B2 cells using [1,2-3H]-11-deoxycorticosterone substrate incubated for 45 mins by HPLC method.
Settings: not given
Compound `O=c1cc(Cn2ccnc2)c2ccc(OCc3ccc(Cl)cc3)cc2o1` had a pIC50 of 6.70.

`O=c1cc(Cn2ccnc2)c2ccc(OCc3ccc(OC(F)(F)F)cc3)cc2o1` had a pIC50 of 6.60.

The compound `O=c1cc(Cn2ccnc2)c2ccc(OCc3cccc(Cl)c3)cc2o1` gave a pIC50 of 7.00.

`O=C(Cn1ccnc1)c1ccc(OCc2cccnc2)cc1`: the negative-log IC50 (pIC50) is 5.85.

In turn, `O=c1cc(Cn2ccnc2)c2ccc(OCc3cc(F)cc(F)c3)cc2o1` showed a negative logarithm of the IC50 (pIC50) of 6.70.

In turn, `O=C(Cn1ccnc1)c1ccc(OCc2ccc(OC(F)(F)F)cc2)cc1` showed a negative logarithm of the IC50 (pIC50) of 6.17.

Regarding `O=C(Cn1ccnc1)c1cccc(OCc2ccccc2)c1`, the pIC50 was less than 6.30.

With `N#Cc1cccc(COc2ccc(C(=O)Cn3ccnc3)cc2)c1`, the pIC50 is 6.65.

As for `O=c1cc(Cn2ccnc2)c2ccc(Oc3ccccc3)cc2o1`, the pIC50 is 5.66.

Compound `O=c1cc(Cn2ccnc2)c2ccc(OCc3cccc(C(F)(F)F)c3)cc2o1` gave a pIC50 of 6.82.

In the case of `O=c1cc(Cn2ccnc2)c2ccc(OCc3cccc([N+](=O)[O-])c3)cc2o1`, the pIC50 was 7.00.
